Measurements as given in ChEMBL document CHEMBL4130613, “Identification and Proposed Relative and Absolute Configurations of Niphimycins C-E from the Marine-Derived Streptomyces sp. IMB7-145 by Genomic Analysis” (J Nat Prod, 2018).
Values after ≈ are worked out from the molar mass of the structure shown.

What was measured:
[1] = system: Staphylococcus epidermidis; experiment: Antibacterial activity against methicillin-resistant Staphylococcus epidermidis 12-8 after 18 hrs by agar dilution method; assay type: functional; conditions: 12-8, 18 h
Enterococcus faecalis [2] = experiment: Antibacterial activity against vancomycin-resistant Enterococcus faecalis ATCC 51299 after 18 hrs by agar dilution method; assay type: functional; conditions: ATCC 51299, 18 h
Enterococcus faecium [3] = experiment: Antibacterial activity against vancomycin-resistant Enterococcus faecium 12-1 after 18 hrs by agar dilution method; assay type: functional; conditions: 12-1, 18 h
Pseudomonas aeruginosa [4] = experiment: Antibacterial activity against Pseudomonas aeruginosa 12-16 after 18 hrs by agar dilution method; assay type: functional; conditions: 12-16, 18 h
Proteus mirabilis = experiment: Antibacterial activity against Proteus mirabilis 12-6 after 18 hrs by agar dilution method; assay type: functional; conditions: 12-6, 18 h
Staphylococcus aureus [5] = experiment: Antibacterial activity against methicillin-resistant Staphylococcus aureus 12-33 after 18 hrs by agar dilution method; assay type: functional; conditions: 12-33, 18 h
Pseudomonas aeruginosa [6] = experiment: Antibacterial activity against Pseudomonas aeruginosa ATCC 27853 after 18 hrs by agar dilution method; assay type: functional; conditions: ATCC 27853, 18 h
Morganella morganii = experiment: Antibacterial activity against Morganella morganii ATCC 25830 after 18 hrs by agar dilution method; assay type: functional; conditions: ATCC 25830, 18 h
Klebsiella pneumoniae [7] = experiment: Antibacterial activity against extended-spectrum beta-lactamase-positive Klebsiella pneumoniae ATCC 700603 after 18 hrs by agar dilution method; assay type: functional; conditions: Klebsiella pneumoniae, 700603, 18 h
Enterococcus faecium [8] = experiment: Antibacterial activity against vancomycin-resistant Enterococcus faecium ATCC 700221 after 18 hrs by agar dilution method; assay type: functional; conditions: ATCC 700221, 18 h
[9] = system: Stenotrophomonas maltophilia; experiment: Antibacterial activity against Stenotrophomonas maltophilia ATCC 13636 after 18 hrs by agar dilution method; assay type: functional; conditions: ATCC 13636, 18 h
Enterococcus faecalis [10] = experiment: Antibacterial activity against vancomycin-resistant Enterococcus faecalis 09-9 after 18 hrs by agar dilution method; assay type: functional; conditions: 09-9, 18 h
Staphylococcus aureus [11] = experiment: Antibacterial activity against methicillin-resistant Staphylococcus aureus ATCC 33591 after 18 hrs by agar dilution method; assay type: functional; conditions: ATCC 33591, 18 h
Citrobacter freundii = experiment: Antibacterial activity against Citrobacter freundii ATCC 43864 after 18 hrs by agar dilution method; assay type: functional; conditions: ATCC 43864, 18 h
Enterobacter cloacae = experiment: Antibacterial activity against Enterobacter cloacae ATCC 43560 after 18 hrs by agar dilution method; assay type: functional; conditions: ATCC 43560, 18 h
Escherichia coli [12] = experiment: Antibacterial activity against extended-spectrum beta-lactamase-positive Escherichia coli 12-15 after 18 hrs by agar dilution method; assay type: functional; conditions: 12-15, 18 h
Pseudomonas aeruginosa [13] = experiment: Antibacterial activity against Pseudomonas aeruginosa PAO1 after 18 hrs by agar dilution method; assay type: functional; conditions: PAO1, 18 h
Providencia rettgeri = experiment: Antibacterial activity against Providencia rettgeri ATCC 31052 after 18 hrs by agar dilution method; assay type: functional; conditions: ATCC 31052, 18 h
Escherichia coli [14] = experiment: Antibacterial activity against extended-spectrum beta-lactamase-negative Escherichia coli ATCC 25922 after 18 hrs by agar dilution method; assay type: functional; conditions: ATCC 25922, 18 h
Klebsiella aerogenes = experiment: Antibacterial activity against Enterobacter aerogenes ATCC 13048 after 18 hrs by agar dilution method; assay type: functional; conditions: ATCC 13048, 18 h
Klebsiella pneumoniae [15] = experiment: Antibacterial activity against extended-spectrum beta-lactamase-negative Klebsiella pneumoniae 7 after 18 hrs by agar dilution method; assay type: functional; conditions: Klebsiella pneumoniae, 7, 18 h
[16] = system: Mycobacterium tuberculosis; experiment: Antibacterial activity against Mycobacterium tuberculosis H37Rv […] by agar dilution method; assay type: functional
[17] = system: Mycobacterium tuberculosis; experiment: Antibacterial activity against Mycobacterium tuberculosis isolate FJ05349 […] by agar dilution method; assay type: functional
Klebsiella pneumoniae [18] = experiment: Antibacterial activity against extended-spectrum beta-lactamase-negative Klebsiella pneumoniae 12-4 after 18 hrs by agar dilution method; assay type: functional; conditions: 12-4, 18 h
Klebsiella pneumoniae [19] = experiment: Antibacterial activity against extended-spectrum beta-lactamase-positive Klebsiella pneumoniae 12-8 after 18 hrs by agar dilution method; assay type: functional; conditions: 12-8, 18 h
Proteus vulgaris = experiment: Antibacterial activity against Proteus vulgaris ATCC 29905 after 18 hrs by agar dilution method; assay type: functional; conditions: ATCC 29905, 18 h
[20] = system: Mycobacterium tuberculosis; experiment: Antibacterial activity against Mycobacterium tuberculosis isolate FJ05060 […] by agar dilution method; assay type: functional
Klebsiella pneumoniae [21] = experiment: Antibacterial activity against NDM-1 positive Klebsiella pneumoniae ATCC BAA-2146 after 18 hrs by agar dilution method; assay type: functional; conditions: ATCC BAA-2146, 18 h
HeLa = experiment: Cytotoxicity against human HeLa cells after 48 hrs by SRB assay; assay type: functional, cell-based
Outline: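 HeLa human cervical carcinoma cells obtained from ATCC. Cytotoxicity was read by sulforhodamine B staining following an earlier published protocol, with doxorubicin hydrochloride as positive control. Values are reported as IC50.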

Serratia marcescens = experiment: Antibacterial activity against Serratia marcescens ATCC 21074 after 18 hrs by agar dilution method; assay type: functional; conditions: ATCC 21074, 18 h
Escherichia coli [22] = experiment: Antibacterial activity against extended-spectrum beta-lactamase-negative Escherichia coli 1515 after 18 hrs by agar dilution method; assay type: functional; conditions: Escherichia coli, 1515, 18 h
Candida albicans = experiment: Antifungal activity against Candida albicans ATCC 10231 after 18 hrs by agar dilution method; assay type: functional; conditions: ATCC 10231, 18 h
[23] = system: Acinetobacter calcoaceticus; experiment: Antibacterial activity against Acinetobacter calcoaceticus ATCC 19606 after 18 hrs by agar dilution method; assay type: functional; conditions: ATCC 19606, 18 h
Escherichia coli [24] = experiment: Antibacterial activity against extended-spectrum beta-lactamase-negative Escherichia coli 12-14 after 18 hrs by agar dilution method; assay type: functional; conditions: 12-14, 18 h

Row | SMILES | MIC [1] | MIC (Enterococcus faecalis [2]) | MIC (Enterococcus faecium [3]) | MIC (Pseudomonas aeruginosa [4]) | MIC (Proteus mirabilis) | MIC (Staphylococcus aureus [5]) | MIC (Pseudomonas aeruginosa [6]) | MIC (Morganella morganii) | MIC (Klebsiella pneumoniae [7]) | MIC (Enterococcus faecium [8]) | MIC [9] | MIC (Enterococcus faecalis [10]) | MIC (Staphylococcus aureus [11]) | MIC (Citrobacter freundii) | MIC (Enterobacter cloacae) | MIC (Escherichia coli [12]) | MIC (Pseudomonas aeruginosa [13]) | MIC (Providencia rettgeri) | MIC (Escherichia coli [14]) | MIC (Klebsiella aerogenes) | other results
1 | CNC(=N)NCCC/C=C/CCC[C@H](C)C[C@H](C)[C@H]1OC(=O)[C@H](C)[C@H](O)/C=C/[C@H](C)[C@H](O)C[C@H](O)[C@H](C)[C@@H](O)CC[C@H](C)[C@H](O)C[C@]2(O)O[C@H](C[C@@H](OC(=O)CC(=O)O)C[C@H](O)C[C@@H](O)[C@H](C)[C@H](O)/C=C/C=C/[C@@H]1C)C[C@H](O)[C@H]2O | 4 to 32 µg/mL (≈ 3.5 to 28 µM) | 64 µg/mL (≈ 56 µM) | 64 µg/mL (≈ 56 µM) | > 64 µg/mL | > 64 µg/mL | 4 to 32 µg/mL (≈ 3.5 to 28 µM) | > 64 µg/mL | > 64 µg/mL | > 64 µg/mL | 64 µg/mL (≈ 56 µM) | > 64 µg/mL | 64 µg/mL (≈ 56 µM) | 4 to 32 µg/mL (≈ 3.5 to 28 µM) | > 64 µg/mL | > 64 µg/mL | > 64 µg/mL | > 64 µg/mL | > 64 µg/mL | > 64 µg/mL | > 64 µg/mL | MIC (Klebsiella pneumoniae [15]): > 64 µg/mL; MIC [16]: 4 µg/mL (≈ 3.5 µM); MIC [17]: 4 to 16 µg/mL (≈ 3.5 to 14 µM); MIC (Klebsiella pneumoniae [18]): > 64 µg/mL; MIC (Klebsiella pneumoniae [19]): > 64 µg/mL; MIC (Proteus vulgaris): > 64 µg/mL; MIC [20]: 4 to 16 µg/mL (≈ 3.5 to 14 µM); MIC (Klebsiella pneumoniae [21]): > 64 µg/mL; IC50 (HeLa): 3 to 9 µM; MIC (Serratia marcescens): > 64 µg/mL; MIC (Escherichia coli [22]): > 64 µg/mL; MIC (Candida albicans): 8 to 32 µg/mL (≈ 7 to 28 µM); MIC [23]: > 64 µg/mL; MIC (Escherichia coli [24]): > 64 µg/mL
2 | CNC(=N)NCCC/C=C/CCC[C@H](C)C[C@H](C)[C@H]1OC(=O)[C@H](C)[C@H](O)/C=C/[C@H](C)[C@H](O)C[C@H](O)[C@H](C)[C@@H](O)CC[C@H](C)[C@H](O)C[C@]2(O)O[C@H](C[C@@H](O)C[C@H](OC(=O)CC(=O)O)C[C@@H](O)[C@H](C)[C@H](O)/C=C/C=C/[C@@H]1C)C[C@H](O)[C@H]2O | 4 to 32 µg/mL (≈ 3.5 to 28 µM) | 64 µg/mL (≈ 56 µM) | 64 µg/mL (≈ 56 µM) | > 64 µg/mL | > 64 µg/mL | 4 to 32 µg/mL (≈ 3.5 to 28 µM) | > 64 µg/mL | > 64 µg/mL | > 64 µg/mL | 64 µg/mL (≈ 56 µM) | > 64 µg/mL | 64 µg/mL (≈ 56 µM) | 4 to 32 µg/mL (≈ 3.5 to 28 µM) | > 64 µg/mL | > 64 µg/mL | > 64 µg/mL | > 64 µg/mL | > 64 µg/mL | > 64 µg/mL | > 64 µg/mL | MIC (Klebsiella pneumoniae [15]): > 64 µg/mL; MIC [16]: 4 µg/mL (≈ 3.5 µM); MIC [17]: 4 to 16 µg/mL (≈ 3.5 to 14 µM); MIC (Klebsiella pneumoniae [18]): > 64 µg/mL; MIC (Klebsiella pneumoniae [19]): > 64 µg/mL; MIC (Proteus vulgaris): > 64 µg/mL; MIC [20]: 4 to 16 µg/mL (≈ 3.5 to 14 µM); MIC (Klebsiella pneumoniae [21]): > 64 µg/mL; IC50 (HeLa): 3 to 9 µM; MIC (Serratia marcescens): > 64 µg/mL; MIC (Escherichia coli [22]): > 64 µg/mL; MIC (Candida albicans): 8 to 32 µg/mL (≈ 7 to 28 µM); MIC [23]: > 64 µg/mL; MIC (Escherichia coli [24]): > 64 µg/mL
